This is a sample that favours compounds with a hit; in the whole collection about 2.5% have one here.
MC4R ag barr = agonists of human melanocortin 4 receptor (MC4R) beta-arrestin | P32245 | U2OS MC4R beta-arrestin complementation, luminescence; percent of melanotan II response, DMSO zero | activation, % at 8.9 µM | actives 0.98% (n = 360,000) | AID 540308;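 active means activation above a per-plate cutoff, the mean activation of sample wells on that plate plus 3 SD, cut at about 8% in these data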
NTR1 ag = agonists of human neurotensin receptor NTR1; actives 0.17% (n = 330,000); NTR1-U2OS beta-arrestin-GFP spot imaging, agonist mode; P30989; AID 493036; activation, % at 20 µM;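 active means activation at or above 40% of the spot to cytoplasm intensity ratio, with at least 20 cells analyzed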;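 further: 0% = DMSO without peptide and 100% = 100 nM NTR1 peptide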
Target sequence (P30989 whole entry, looked up): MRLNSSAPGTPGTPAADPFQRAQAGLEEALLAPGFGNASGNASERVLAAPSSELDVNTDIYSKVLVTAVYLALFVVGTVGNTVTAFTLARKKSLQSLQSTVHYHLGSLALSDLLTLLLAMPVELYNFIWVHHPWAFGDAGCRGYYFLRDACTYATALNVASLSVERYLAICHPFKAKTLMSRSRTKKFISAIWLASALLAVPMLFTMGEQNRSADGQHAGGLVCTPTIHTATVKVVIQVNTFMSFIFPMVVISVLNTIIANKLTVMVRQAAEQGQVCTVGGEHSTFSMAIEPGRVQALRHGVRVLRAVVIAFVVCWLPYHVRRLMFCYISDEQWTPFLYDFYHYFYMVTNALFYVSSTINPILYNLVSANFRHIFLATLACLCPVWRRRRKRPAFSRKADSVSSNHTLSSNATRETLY
MC4R antag cAMP = antagonists of human melanocortin 4 receptor (MC4R); P32245; MC4R-expressing cells, MTII-stimulated cAMP, LANCE TR-FRET; inhibition, % at 6.5 µM; actives 0.48% (n = 360,000);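 active means inhibition above its plate's cutoff, the mean of tested wells on that plate plus 3 SD, cut at about 29% in these data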;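 further: 0% = Melanotan II alone and 100% = Melanotan II plus saturating MCL0020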
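Assay system: U2OS cells stably expressing human melanocortin 4 receptor (MC4R) / Dosing: 6.5 µM / Timing: compound 30 min, challenge 1 h, detection 1 h / Measured by: Eu-cAMP/anti-cAMP TR-FRET, emission 671 nm / Replicates: singlicate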
PG9 binder = binds the HIV-1 gp120 antibody PG9; inhibition, % at 6.7 µM; TR-FRET gp120-PG9 antibody binding; actives 0.43% (n = 360,000); in the data active means inhibition above about 8.5%
Rev-erbA mod = Rev-erb alpha (human) modulation | Rev-erbα–FITC-DNA binding, fluorescence polarization, 90 min | AID 1259318 | actives 0.79% (n = 370,000) | activity, % at 10 µM | P20393;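 active means activity above about 14%, limit read from the data; passing the limit was not always enough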;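 further: 0% = DMSO wells with 35 nM protein and 100% = DMSO wells with 750 nM protein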
Active calls of the source: *; · = not tested or not shown.

SMILES	MC4R ag barr	NTR1 ag	MC4R antag cAMP	PG9 binder	Rev-erbA mod
C#CCOCCOCCOCCNc1nc(N2CCN(C(=O)CCCCCCCCCCNC(=O)[C@H](CCCCN)n3cc(CCO)nn3)CC2)nc(N2CCN(C(=O)CCCCCCCCCCNC(=O)[C@H](CCCN=C(N)N)n3cc(C[C@@H](C)CC)nn3)CC2)n1	-2.4	1.4	78.2*	·	·
CC(C)=Cc1oc2ccc([N+](=O)[O-])cc2c1N1CCOCC1	-1.2	3.7	9.8	0.5	-3.2
O=C(NCc1ccccc1)OC1CC2CC1[C@H]1CCCCN1C2 (stereo partly specified)	·	·	·	·	4.9
Cc1ccc(-n2nc3c(N4CCC(C(=O)NCCc5ccccc5C)CC4)nnc(C)c3c2C)cc1	16.4*	17.4	6.2	·	·
Cn1c(NC(=O)c2ccccc2)nc(Cc2ccccc2)c1-c1ccccc1	·	·	·	·	-10.0
COc1cc(OC)c2c(N)c(C#N)c(C(F)(F)C(F)(F)F)nc2c1	3.2	-2.5	-0.5	2.1	3.1
CN(c1ccc(NC(=O)Cc2cn(C)c3ccccc23)cc1)c1ccccn1	·	·	·	-1.4	-1.0
Nc1nnc(CCS(=O)(=O)c2cc(Cl)ccc2Cl)s1	0.8	1.1	5.3	0.0	-2.1
CC(=O)c1sc(NC(=O)c2ccc(F)c(F)c2)nc1C	-3.0	-0.7	11.9	-1.0	0.9
CCc1ccc(OCC(=O)Nc2ccc(S(=O)(=O)N3CCCC3)cc2)c(Br)c1	21.2*	8.2	13.9	-0.5	-7.0
O=C(c1ccccc1)c1c2c(cc3sc4ccccc4[n+]13)-c1cccc3cccc-2c13	25.5*	·	-25.3	-7.1	-7.2
NC(CCc1ccccc1)c1csc(NC(=O)NCC2CCCCC2)n1 (stereo unspecified)	8.7*	·	3.5	0.0	8.7
Cc1ccc(S(=O)(=O)N2CCCC2C(=O)N2CCc3ccccc3C2)cc1 (stereo unspecified)	·	·	·	·	7.6
CCc1nnc(NC(=O)CSc2nc(C3CCCCC3)nc3ccccc23)s1	1.1	1.2	13.2	15.6*	6.9
O=C(N/N=C/c1cc2ccccc2nc1Cl)[C@H]1C[C@@H]1c1ccccc1	1.8	12.6	13.9	0.1	2.4
C#CCOCCOCCOCCNc1nc(N2CCN(C(=O)CCCCCCCCCCNC(=O)[C@H](CCCCN)n3cc(C)nn3)CC2)nc(N2CCN(C(=O)CCCCCCCCCCNC(=O)[C@@H]([C@H](C)CC)n3cc(CCCCCN)nn3)CC2)n1	-1.0	15.2	52.4*	·	·
CCc1nc(NCCC(C)C)c2nnn(Cc3ccccc3)c2n1	8.9*	0.3	5.2	-0.4	3.1
COc1ccccc1C(=O)NC1CCCCN(Cc2cccc(C(F)(F)F)c2)C1=O (stereo unspecified)	·	·	·	·	-2.7
CSc1ccc(C2C(C(=O)c3ccco3)=C(O)C(=O)N2c2nnc(SC)s2)cc1 (stereo unspecified)	-2.3	1.3	32.9*	1.9	4.5
COc1cccc(-c2csc(N3CCN(CC(=O)NNC(=O)c4ccc(Br)cc4)CC3)n2)c1	10.0*	1.7	-4.7	-0.8	0.3
O=C(NCCc1ccccc1Cl)[C@@H]1CCCN1C(=O)[C@H](Cc1cccnc1)NC(=O)N1CCOCC1	·	·	·	-1.1	-1.0
Cc1cc(C(=O)Nc2sc3c(c2C#N)CCC(C)C3)cs1 (stereo unspecified)	8.3*	-0.2	1.2	4.2	7.5
CC(C)C(C#CC1CC1)NCc1ccc2c(c1)OCO2 (stereo unspecified)	·	·	·	·	-1.3
CCC(=O)NC(=S)Nc1ccc(NC(=O)COc2ccc(Cl)cc2Cl)cc1	18.2*	26.9	0.8	·	24.0
COc1ccc(/C=C/C(=O)NC(=S)NCCc2ccc(OC)c(OC)c2)cc1	17.2*	0.9	-9.1	-0.5	4.5
SMILES	MC4R ag barr	NTR1 ag	MC4R antag cAMP	PG9 binder	Rev-erbA mod
COc1ccc(OCC(=O)Nc2cc(S(=O)(=O)N3CCCC3)ccc2Cl)cc1	9.0*	-0.7	-2.2	1.9	-3.9
N#CCC[C@@H]1CC[C@]2(CCCN(C(=O)c3ccco3)C2)O1	·	·	·	·	0.6
O=C(CSc1nc(-c2ccco2)cc(C(F)(F)F)n1)Nc1ccccc1C(F)(F)F	9.4*	0.1	-14.1	1.9	4.6
O=Cc1cn(-c2ccccc2)nc1-c1ccccc1	0.5	3.7	13.8	-0.2	2.5
NS(=O)(=O)c1ccc(CNS(=O)(=O)c2ccc(Cl)nc2)cc1	-1.8	-0.5	1.6	-2.4	0.3
Cc1cc(C)nc(N2CCC(C(=O)N(C)CCc3ccccc3)CC2)n1	·	·	·	·	-6.0
Cc1ccc(SCCC(=O)Nc2ccccc2C(=O)NC2CCCCC2)cc1	9.4*	4.9	-1.0	-0.6	-4.7
CC(C)NS(=O)(=O)c1ccc(NC(=O)C(C)OC(=O)CCC2CCCC2)cc1 (stereo unspecified)	8.4*	3.3	8.9	-1.2	-9.3
O=C(CCl)N=c1sccn1Cc1ccc(Cl)cc1Cl	11.6*	11.7	20.9	-1.7	4.2
CSCSC1=C(C#N)C(c2ccc(Cl)cc2)C(C(C)=O)=C(C)N1 (stereo unspecified)	·	9.2	·	·	·
COc1ccc(C(=O)NNC2=Nc3cccc4cccc2c34)cc1	9.0*	0.6	-5.4	-16.1	7.8
O=C(CSc1ccc(Cl)cc1)Nc1ccc(-c2nc3ccccc3[nH]2)cc1	10.2*	-1.3	14.0	2.9	-3.5
O=C(CCN1CCN(c2ccccc2)CC1)Nc1cccc(Br)c1	8.6*	1.8	10.4	-0.8	0.2
Cn1c(/C(C#N)=C(\O)c2ccc([N+](=O)[O-])s2)nc2ccccc21	-0.8	-0.8	8.9	1.5	-29.5
Cc1ccc(S(=O)(=O)NN(Cc2ccccc2)Cc2ccccc2)cc1	8.8*	·	-0.1	-0.9	-3.2
O=C(O[C@H]1CC[C@@]23CCCN2C(=O)CCC[C@H]3C1)N1CCCC1	·	·	·	·	-9.1
COc1ccc(/C=C/C(=O)Nc2ccccc2)cc1OC	2.0	0.0	5.3	-1.7	-2.4
COc1cc(C(=O)Nc2nc3ccccc3s2)ccc1OCc1c(C)noc1C	2.1	2.8	10.2	11.0*	-0.9
CC(C)C[C@@H]1COc2cc(N3CCOCC3)ccc2S(=O)(=O)N1	·	·	·	1.6	-0.2
C#CCN1CC(N(C)CCOC(=O)c2ccc(F)cc2)CS1(=O)=O (stereo unspecified)	·	·	·	·	-1.9
O=C(NCCc1csc(-c2ccccc2)n1)c1c(F)cccc1F	0.6	1.3	13.7	-0.3	-5.9

Compound activity deposited in PubChem BioAssay by several laboratories.
